Measured values of several laboratories.
Lines come from different studies, so protocols differ.
ESR2: Estrogen receptor beta (ESR2, Homo sapiens, UniProt Q92731)
STING1 H232R: Stimulator of interferon genes protein (STING1, Homo sapiens, UniProt Q86WV6, H232R)

`CCCCCCCCCCCCCC1OC(=O)/C1=C\CCCCCS(N)(=O)=O` (stereo not shown) has an IC50 of 500 to 1000 nM (Phosphatidylserine lipase ABHD16A (Homo sapiens, UniProt O95870); enzyme activity; inhibitor).
For `Nc1ccn([C@@H]2O[C@H](COP(=O)(O)OP(=O)(O)OP(O)(O)=S)[C@@H](O)[C@H]2O)c(=O)n1`, the Kd was 14.3 µM (virB (Shigella flexneri, UniProt P0A247); binding; ITC).
The IC50 of `O=C(CCCc1ccc(N(CCCl)CCCl)cc1)NCCC1CCN(CCOc2ccc(Oc3c(-c4ccc(O)cc4)sc4cc(O)ccc34)cc2)CC1` is reported as 67 nM (ESR2; ligand displacement; radioligand).
`CCC(C)c1cccc(C(C)CC)c1O` (stereo not shown) gave an IC50 of roughly 30000 nM (Potassium/sodium hyperpolarization-activated cyclic nucleotide-gated channel 1 (Hcn1, Mus musculus, UniProt O88704); ion current; two-electrode voltage clamp; oocytes).
With `Nc1nccc(-c2cccc(-c3ccccc3)c2)n1` the Kd was 0.064 µM (Phosphatidylinositol 5-phosphate 4-kinase type-2 gamma (PIP4K2C, Homo sapiens, UniProt Q8TBX8); binding).
The IC50 of `CN1CCC[C@H]1c1cccnc1` is reported as roughly 40000 nM (Urea transporter 1 (Slc14a1, Rattus norvegicus, UniProt P97689); transporter uptake; inhibitor).
`C[C@H]1CCC[C@H](O)CCC/C=C/c2cc(O)cc(O)c2C(=O)O1` has an EC50 of 0.44 nM (ESR2; reporter gene; agonist; luciferase).
`CC(C)[C@@H]1NC(=O)[C@@H]2CCCN2C(=O)[C@H](Cc2ccccc2)NC(=O)CSC[C@@H](C(=O)N[C@@H](Cc2ccc(O)cc2)C(N)=O)NC(=O)[C@H](Cc2c[nH]c3ccccc23)NC(=O)[C@H](CCCCN)NC(=O)[C@H](Cc2ccccc2)N(C)C(=O)[C@H](Cc2ccccc2)NC1=O` gave an IC50 of 180 nM (STING1 H232R; ligand displacement; TR-FRET).
The IC50 of `O=C(Nc1ccc(I)cc1)N1CCC(n2c(=O)[nH]c3c(Br)cccc32)CC1` is reported as 342 nM (N-glycosylase/DNA lyase (OGG1, Homo sapiens, UniProt O15527); enzyme activity; inhibitor; fluorescence).
`CC(=O)CC(=O)C(=O)O` has a Ki of 1400 nM (4-hydroxy-tetrahydrodipicolinate synthase (dapA, Escherichia coli K-12, UniProt P0A6L2); enzyme activity; inhibitor; absorbance).
For `c1c[nH]cn1`, the Kd was 56 µM (Nitric oxide synthase, inducible (Nos2, Mus musculus, UniProt P29477); binding).
`CC(C)C[C@H](NC(=O)[C@H](Cc1ccccc1)NC(=O)[C@H](Cc1ccc(O)cc1)NC(=O)CNC(=O)[C@H](CCCCN)NC(=O)[C@H](CO)NC(=O)[C@H](CCC(N)=O)NC(=O)CNC(=O)[C@@H](NC(=O)[C@H](CO)NC(=O)[C@@H]1CCCN1C(=O)[C@H](CO)NC(=O)[C@H](CCC(N)=O)NC(=O)[C@H](Cc1ccc(O)cc1)NC(=O)[C@H](CCC(=O)O)NC(=O)[C@H](C)NC(=O)[C@H](CCCCN)NC(=O)[C@@H](N)Cc1ccccc1)C(C)C)C(=O)N[C@@H](Cc1ccccc1)C(=O)N[C@@H](CCCNC(=N)N)C(=O)N1CCC[C@H]1C(=O)N[C@@H](CCCNC(=N)N)C(=O)N[C@@H](CC(N)=O)C(N)=O` gave an EC50 of 0.45 nM (Neuromedin-U receptor 1 (NMUR1, Homo sapiens, UniProt Q9HB89); inositol phosphate; agonist; TR-FRET).
With `CC(C)C[C@@H]1NC(=O)[C@H](Cc2ccc(O)cc2)NC(=O)[C@H](C(C)C)NC(=O)[C@H](Cc2ccc(O)cc2)NC(=O)[C@H](CC(N)=O)NC(=O)[C@H](Cc2ccccc2)N(C)C(=O)[C@@H]2CCCN2C(=O)[C@H](Cc2ccc(O)cc2)NC(=O)[C@H](C(C)C)NC(=O)[C@H](CC(C)C)NC(=O)[C@H](Cc2ccccc2)NC(=O)CSC[C@@H](C(=O)NCC(N)=O)NC1=O` the IC50 was 38000 nM (STING1 H232R; ligand displacement; TR-FRET).
